According to ChEMBL document CHEMBL1154477, “1,2,3-Triazol-carboxanilides and 1,2,3-triazol-(N-benzyl)-carboxamides as BK-potassium channel activators. XII” (Eur J Med Chem, 2008):

Assays:
Type in all cases: tissue-based
[1] = target: Calcium-activated potassium channel subunit alpha-1 (Rattus norvegicus) (UniProt Q62976); assay: (§1) Activation of BK channel in Wistar rat thoracic aorta assessed as relaxation of KCl-induced contraction
Summary of the method: (§2)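 Endothelium-denuded aortic rings in Tyrode at 37 °C, gassed 95% O2/5% CO2. Denudation was confirmed by under 10% acetylcholine relaxation of KCl 20 mM tone. Rings were precontracted with KCl 20 mM, then given cumulative 3-fold increasing concentrations from 10 nM (DMSO stock, diluted in Tyrode). Efficacy was maximal relaxation as % of KCl tone; pIC50 was derived only when efficacy was ≥55%. 5-10 experiments.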

[2] = target: Calcium-activated potassium channel subunit alpha-1 (Rattus norvegicus, UniProt Q62976); assay: as §1; summary of the method: as §2
Calcium-activated potassium channel subunit alpha-1, sequence (Q62976 whole entry): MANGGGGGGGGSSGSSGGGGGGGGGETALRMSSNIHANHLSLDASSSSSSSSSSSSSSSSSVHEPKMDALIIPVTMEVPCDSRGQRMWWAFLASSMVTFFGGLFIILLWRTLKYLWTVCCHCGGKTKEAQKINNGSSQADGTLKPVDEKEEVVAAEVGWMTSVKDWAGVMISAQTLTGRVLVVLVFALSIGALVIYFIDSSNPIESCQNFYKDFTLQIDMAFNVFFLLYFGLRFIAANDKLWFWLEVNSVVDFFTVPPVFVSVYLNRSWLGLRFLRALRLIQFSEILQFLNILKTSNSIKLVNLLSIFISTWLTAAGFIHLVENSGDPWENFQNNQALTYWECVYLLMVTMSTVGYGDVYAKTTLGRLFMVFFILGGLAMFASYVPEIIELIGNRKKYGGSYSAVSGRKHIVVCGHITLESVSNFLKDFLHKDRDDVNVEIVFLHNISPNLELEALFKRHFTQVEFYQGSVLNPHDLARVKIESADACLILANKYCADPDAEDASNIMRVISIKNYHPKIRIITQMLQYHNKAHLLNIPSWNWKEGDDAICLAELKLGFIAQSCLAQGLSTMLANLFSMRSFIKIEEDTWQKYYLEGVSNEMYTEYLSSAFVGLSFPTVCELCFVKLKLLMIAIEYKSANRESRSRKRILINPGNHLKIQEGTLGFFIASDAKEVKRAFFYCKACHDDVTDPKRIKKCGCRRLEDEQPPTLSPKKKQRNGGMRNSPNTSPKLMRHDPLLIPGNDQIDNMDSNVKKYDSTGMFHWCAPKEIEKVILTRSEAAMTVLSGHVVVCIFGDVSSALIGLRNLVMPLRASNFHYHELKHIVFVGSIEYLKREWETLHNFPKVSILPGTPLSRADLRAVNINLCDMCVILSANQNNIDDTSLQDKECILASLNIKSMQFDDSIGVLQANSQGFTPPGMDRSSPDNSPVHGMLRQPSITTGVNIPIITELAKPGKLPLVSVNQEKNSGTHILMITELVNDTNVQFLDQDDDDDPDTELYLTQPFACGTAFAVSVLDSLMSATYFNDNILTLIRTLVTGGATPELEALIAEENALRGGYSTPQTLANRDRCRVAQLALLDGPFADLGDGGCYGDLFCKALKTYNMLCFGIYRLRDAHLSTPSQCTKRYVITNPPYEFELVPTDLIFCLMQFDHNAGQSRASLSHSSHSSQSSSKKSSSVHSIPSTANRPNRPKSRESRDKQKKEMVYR

[3] = target: Calcium-activated potassium channel subunit alpha-1 (Rattus norvegicus) (UniProt Q62976); assay: Activation of BK channel in Wistar rat thoracic aorta assessed as relaxation of KCl-induced contraction in presence of potassium channel blocker TEAC
Summary of the method: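 Endothelium-denuded aortic rings in gassed Tyrode at 37 °C, incubated with tetraethylammonium chloride 10 mM for 20 min before KCl 20 mM precontraction. Cumulative 3-fold increasing concentrations from 10 nM were added at the plateau. Relaxation was expressed as % of KCl tone, with pIC50 as the negative log molar concentration halving the tone. 5-10 experiments.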

Calcium-activated potassium channel subunit alpha-1 (Rattus norvegicus), sequence (Q62976 whole entry): as above

| Compound | Emax [1] [%] | IC50 [2] [µM] | Emax [3] [%] |
| --- | --- | --- | --- |
| Cc1c(C(=O)Nc2ccccc2O)nnn1Cc1ccccc1F | 35 | – | – |
| Cc1c(C(=O)Nc2ccccc2O)nnn1Cc1ccccc1Cl | 52 | – | – |
| Cc1c(C(=O)NCc2ccccc2)nnn1Cc1ccccc1O | 48 | – | – |
| O=c1[nH]c2cc(C(F)(F)F)ccc2n1-c1cc(C(F)(F)F)ccc1O | 94 | 5.13 | – |
| Cc1c(C(=O)Nc2ccc(Cl)cc2)nnn1Cc1ccccc1O | 53 | – | – |
| Cc1c(C(=O)NCc2ccccc2O)nnn1Cc1ccccc1F | 24 | – | – |
| Cc1c(C(=O)Nc2ccccc2O)nnn1Cc1ccccc1O | 81 | 20.4 | – |
| Cc1c(C(=O)NCc2ccccc2O)nnn1Cc1ccccc1Cl | 49 | – | – |
| Cc1c(C(=O)Nc2ccccc2)nnn1Cc1ccccc1O | 89 | 17.8 | 37 |
| Cc1c(C(=O)NCc2ccccc2Cl)nnn1Cc1ccccc1O | 51 | – | – |
| Cc1c(C(=O)NCc2ccccc2O)nnn1Cc1ccccc1O | 76 | 21.9 | – |
